# Rows were chosen to be rich in hits. Some 2% of all compounds tested hit in one or more screens of this group.
# T cell HTS – modulators of CD8 T cell-vesicle binding, primary screen, mouse 2C CD8+ T cells, flow cytometry. 2C CD8+ T cell-vesicle binding; hits give low values. response (vesicle binding), % at 7 µM. 330,000 compounds, 0.068% hits. AID 2052, 2009;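 active = response, share of CD8 T cells binding vesicles, and their 90th percentile fluorescence all below set limits, cut at about 80% in these data, passing the limit was not always enough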;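 also: values below 100% mean blocked vesicle binding to the CD8+ T cells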
#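 material = purified 2C TCR transgenic mouse naive CD8+ T cells | controls = Unloaded micro-vesicles (low), QL9 vesicles with 0.7% DMSO (high) | detection = cytometric PE anti-B7-1 and Alexa647 anti-CD8 signals after 1% paraformaldehyde fixation | incubation = binding step 1.5 h, 37 °C, antibody labelling 20 min, ice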
# NR2E3 ag-1 – NR2E3 agonists in two-hybrid cells, primary screen, cell-based, luminescence, CHO-S, Gal4-NCOR/VP16-NR2E3 | Photoreceptor-specific nuclear receptor (Homo sapiens), Q9Y5X4 | luciferase | inhibition of corepressor binding, % at 3.98 µM | 360,000 compounds, 0.35% hits;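 active = inhibition above the mean of all tested compounds plus 3 SD, cut at about 70% in these data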;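 also: higher means lower luciferase signal from less NR2E3 corepressor binding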
# Target sequence (Q9Y5X4 whole entry, looked up, the tested form may be a part): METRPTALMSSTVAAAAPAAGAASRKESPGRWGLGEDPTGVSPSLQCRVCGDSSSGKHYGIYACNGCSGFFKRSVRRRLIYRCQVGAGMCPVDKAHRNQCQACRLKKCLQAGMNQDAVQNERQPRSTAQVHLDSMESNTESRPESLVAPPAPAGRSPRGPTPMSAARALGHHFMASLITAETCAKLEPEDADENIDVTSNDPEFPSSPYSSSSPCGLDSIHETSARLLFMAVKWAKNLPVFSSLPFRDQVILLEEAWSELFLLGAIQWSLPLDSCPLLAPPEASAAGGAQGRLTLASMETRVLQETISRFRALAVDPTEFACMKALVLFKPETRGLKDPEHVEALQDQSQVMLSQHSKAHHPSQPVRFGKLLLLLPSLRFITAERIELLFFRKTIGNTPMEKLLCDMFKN
# GAA850 FXN act – FXN promoter activators, primary screen, cell-based, luciferase luminescence, HEK293 lucGAA850 | HEK293 lucGAA850 FXN promoter luciferase reporter, 24 h; percent of 10 µM SAHA response | activation, % at 6 µM | 360,000 compounds, 0.56% hits | AID 540364, 2011;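 active = activation above the average of all compounds screened plus 3 SD, cutoff fixed separately per campaign, cut at about 7.5% in these data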
# Myeloid diff 2 – induction of myeloid progenitor differentiation, primary screen, cell-based, flow cytometry, MLPCN library. calls only at 10 µM. ER-HoxA9 myeloid progenitors, lysozyme-GFP differentiation. AID 624256, 2012. 360,000 compounds, 1% hits;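 active = normalized GFP-positive differentiation at or above the plate's own cutoff, the solvent-only control mean plus 3 SD; inconclusive = no clear call, values can overlap the other calls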;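 also: cells exposed to compound for four days before flow analysis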
# NR2E3 ag-2 – inhibitors of NR2E3-RetCOR corepressor binding, primary screen, NR2E3 agonist project, biochemical, TR-FRET, GST-NR2E3, biotin-RetCOR; Photoreceptor-specific nuclear receptor (Homo sapiens), Q9Y5X4; 1536-well; inhibition of corepressor binding, % at 4.78 µM; 320,000 compounds, 0.12% hits; AID 2300, 2010;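 active = percent inhibition above the cutoff of mean plus 3 SD of all tested compounds, set per screening campaign, cut at about 20% in these data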
#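 Material – GST-tagged NR2E3 plus biotinylated RetCOR corepressor · Quantity – NR2E3 fusion 1.35 nM · Times – 5 h incubation at 4 °C · Medium – pH 7.5 Tris-based buffer · Technique – TR-FRET, Eu(K)-anti-GST donor, streptavidin-D2 acceptor, ex 340, em 617/671 nm · Benchmarks – high control biotin, low control 0.6% DMSO · Format – 1536-well plates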
# Hits are given with their value; i = inactive; ? = inconclusive; nt = no result given; + = active, no number.
SMILES,T cell HTS,NR2E3 ag-1,GAA850 FXN act,Myeloid diff 2,NR2E3 ag-2
O=C1C=C(c2ccccc2)C(c2ccccc2)C1 (stereo not given),nt,i,i,i,nt
O=C1CC(c2nc3ccccc3[nH]2)CN1Cc1ccccc1 (stereo not given),47,i,i,i,i
CN(C)CCNc1oc(-c2ccccc2Cl)nc1S(=O)(=O)c1ccccc1,0.0,i,i,i,i
COc1cc(NC(=O)Nn2cnnc2)cc(OC)c1OC,i,i,i,+,i
CCOC(=O)Nc1cc2c(cc1[N+](=O)[O-])-c1ccccc1C2=O,nt,i,i,i,nt
N#CC(=Cc1ccccn1)c1nc(-c2ccc(Cl)cc2)cs1,nt,i,i,+,nt
CC(/C=C/c1ccc(N(C)C)cc1)=N\N=C(/N)SC1CC(=O)N(c2ccc(C(=O)O)cc2)C1=O (stereo not given),i,i,i,+,i
Cc1ccccc1C(=O)N/N=C/c1ccc([N+](=O)[O-])s1,i,i,i,i,i
O=C(COC(=O)c1ccccc1OCc1ccc(Cl)cc1)NCC1CCCO1 (stereo not given),i,i,i,i,nt
COc1ccc2nc(Cl)c(C=O)c(N3CCOCC3)c2c1,nt,i,i,i,nt
COc1ccc(Cl)cc1NS(=O)(=O)c1c(C)[nH]c(=O)[nH]c1=O,i,i,i,i,nt
COc1ccc(CNC(=O)Cc2nn(C)c(=O)c3ccccc23)cc1,i,102,i,i,i
CC(C)(C)NC(=O)NC(=O)CN1CCCc2ccccc21,i,i,i,+,i
COc1ccc(S(=O)(=O)N2CCCCC2)cc1NC(=O)Cc1ccsc1,i,i,i,i,i
CCCCN1C(=O)C2Cc3c([nH]c4ccccc34)CN2C1=S (stereo not given),i,i,i,+,i
Cc1ccc(S(=O)(=O)NCc2ccc(C(=O)N3CCN(c4ccccn4)CC3)cc2)cc1,i,i,i,i,i
O=C(COC(=O)c1ccc(S(=O)(=O)N2CCOCC2)cc1)Nc1ccccc1OC(F)F,0.0,i,i,i,nt
CCN(CC)S(=O)(=O)c1ccc(NC2c3ccccc3C(=O)N2CCN2CCOCC2)cc1 (stereo not given),i,i,i,+,i
Cc1cc(C)c(-c2csc(NC(=O)/C=C/c3cccs3)n2)c(C)c1,i,i,i,+,i
CCN1Cc2c(/C=C/c3ccccc3)nc3ccc(OC)cc3c2N(c2cccc(Cl)c2)C1,i,i,i,+,i
CC1CC(C)CN(S(=O)(=O)CCNC(=O)c2ccc3c(c2)OCO3)C1 (stereo not given),i,i,i,i,i
COc1ccc(OC)c(NC(=O)COc2cc(O)c3c(c2)OC(C)(C)CC3=O)c1,nt,i,i,i,nt
COC(=O)C=C1CCC2C3CCC4=CC(=O)C(Br)CC4(C)C3C(=O)CC12C (stereo not given),nt,i,i,?,nt
COc1cc(CNc2ccc(S(N)(=O)=O)cc2)ccc1OCc1ccccc1F,nt,i,i,i,nt
Cc1nn(C)cc1CN(C)C(=O)C1CCC(=O)N(CCc2cccc(F)c2)C1 (stereo not given),nt,i,i,i,nt
COC(=O)N(C)C[C@H]1OCc2cn(nn2)CCCC(=O)N([C@@H](C)CO)C[C@@H]1C,nt,i,nt,i,nt
O=C(Nc1cccc(S(=O)(=O)N2CCCCC2)c1)C1CCCC1,i,i,i,i,i
N#CC1=C(N)Oc2cc(N)ccc2C1c1ccc(F)cc1F (stereo not given),i,i,i,+,i
O=C1CC(=O)C(n2cncn2)C(c2cccc(Cl)c2)C1 (stereo not given),i,i,i,i,i
COc1ccc(S(=O)(=O)N2CC(C(=O)O)Oc3ccc(Cl)cc32)cc1 (stereo not given),i,i,i,+,i
